Measured values: ChEMBL document CHEMBL3124842, “Design, synthesis and evaluation of the antidepressant and anticonvulsant activities of triazole-containing quinolinones” (Eur J Med Chem, 2014)
The source made the active and inactive calls. The calls are words filed in the database; no cut-off is given here.

Assays:
[1] = system: Mus musculus; assay: Anticonvulsant activity in ip dosed KunMing mouse assessed as protection against maximal electroshock-induced seizures after 4 hrs; assay type: functional; settings: read-out: MED
Procedure, shortened: (§1)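 Mice (22 ± 2 g) given compounds in DMSO i.p. at 30, 100 and 300 mg/kg; seizures elicited by electroshock via ear stimulation. Protection = abolition of hind limb tonic extension, read at 0.5 and 4 h after injection. Value is the minimal dose active in half or more of the mice; 300 mg/kg was the top dose.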

[2] = system: Mus musculus; assay: Neurotoxicity in KunMing mouse assessed as motor impairment at 300 mg/kg, ip after 0.5 hrs by rotarod test; assay type: toxicity, organism-based; set-up: dose 300 mg/kg, route intraperitoneal; settings: in vivo
Procedure, shortened: (§2)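 Mice were trained on a 3.2 cm diameter rotarod turning at 10 rpm, then given compounds in DMSO i.p. at 30, 100 or 300 mg/kg. Neurotoxicity = failure to stay on the rod for at least 1 min in each trial, checked at 0.5 and 4 h. Value is the minimal dose toxic in half or more of the mice.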

[3] = system: Mus musculus; assay: Anticonvulsant activity in KunMing mouse assessed as protection against maximal electroshock-induced seizures at 300 mg/kg, ip after 0.5 hrs; assay type: functional, organism-based; set-up: dose 300 mg/kg; procedure, shortened: as §1
[4] = system: Mus musculus; assay: Neurotoxicity in KunMing mouse assessed as motor impairment at 300 mg/kg, ip after 4 hrs by rotarod test; assay type: toxicity, organism-based; set-up: dose 300 mg/kg, route intraperitoneal; settings: in vivo; procedure, shortened: as §2
[5] = system: Mus musculus; assay: Neurotoxicity in KunMing mouse at 50 mg/kg, ip; assay type: toxicity, organism-based; set-up: dose 50 mg/kg, route intraperitoneal; settings: in vivo
[6] = system: Mus musculus; assay: Antidepressant activity in KunMing mouse assessed as immobility time at 50 mg/kg, ip by forced swimming test; assay type: functional; settings: route intraperitoneal
Procedure, shortened: (§3)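 Compounds in DMSO given i.p. to mice, n = 8 per group. Dose was 50 mg/kg, or 10, 25 and 50 mg/kg in the dose-response study. After 30 min each mouse was placed in a water-filled cylinder (water 18 cm deep, 23–25 °C). Immobility (upright floating, only slight movements) was timed over the last 4 min of 6 min. %DID = (A − B)/A × 100, where A is control immobility and B is test immobility. Mean ± SEM; ANOVA with Dunnett's test versus control.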

[7] = system: Mus musculus; assay: Antidepressant activity in KunMing mouse assessed as decrease in immobility time at 50 mg/kg, ip by forced swimming test relative to control; assay type: functional; set-up: scale not given: the % may be the effect or the level left; settings: route intraperitoneal; procedure, shortened: as §3
[8] = system: Mus musculus; assay: Antidepressant activity in KunMing mouse assessed as decrease in immobility time at 10 mg/kg, ip by forced swimming test; assay type: functional, organism-based; set-up: dose 10 mg/kg; procedure, shortened: as §3
[9] = system: Mus musculus; assay: Antidepressant activity in KunMing mouse assessed as decrease in immobility time at 25 to 50 mg/kg, ip by forced swimming test; assay type: functional, organism-based; procedure, shortened: as §3
[10] = system: Mus musculus; assay: Antidepressant activity in ip dosed KunMing mouse assessed as decrease in immobility time by forced swimming test; assay type: functional, organism-based; procedure, shortened: as §3
[11] = system: Mus musculus; assay: Toxicity in KunMing mouse assessed as effect on grooming at 50 mg/kg, ip by open-field test; assay type: organism-based; set-up: dose 50 mg/kg, route intraperitoneal; settings: in vivo
Procedure, shortened: (§4)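 Mice (22 ± 2 g) given 50 mg/kg i.p. in DMSO; tested 30 min later in an open field, placed at the centre. Counts were taken of locomotion (line crossings), rearing (standing on hind legs) and grooming. Mean ± SEM; ANOVA with Bonferroni's test versus control.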

[12] = system: Mus musculus; assay: Toxicity in KunMing mouse assessed as effect on rearing at 50 mg/kg, ip by open-field test; assay type: organism-based; set-up: dose 50 mg/kg, route intraperitoneal; settings: in vivo; procedure, shortened: as §4
[13] = system: Mus musculus; assay: Antidepressant activity in KunMing mouse at 50 mg/kg, ip by tail suspension test; assay type: functional, organism-based; set-up: dose 50 mg/kg
Procedure, shortened: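 Male KunMing mice (22 ± 2 g, n = 8 per group), dosed i.p. at 50 mg/kg from a dimethylsulfoxide solution. Each mouse was hung by the tail above the floor with adhesive tape about 1-2 cm from the tail tip. Immobility, meaning completely motionless and hanging passively, was timed over the last 6 min of a 7 min session. Read-out was mean ± SEM, compared with control by ANOVA followed by Dunnett's test.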

[14] = system: Mus musculus; assay: Toxicity in KunMing mouse assessed as effect on locomotion at 50 mg/kg, ip by open-field test; assay type: organism-based; set-up: dose 50 mg/kg, route intraperitoneal; settings: in vivo; procedure, shortened: as §4
[15] = system: Mus musculus; assay: Anticonvulsant activity in KunMing mouse assessed as protection against maximal electroshock-induced seizures at 300 mg/kg, ip after 4 hrs; assay type: functional, organism-based; set-up: dose 300 mg/kg; procedure, shortened: as §1
[16] = system: Mus musculus; assay: Anticonvulsant activity in ip dosed KunMing mouse assessed as protection against maximal electroshock-induced seizures after 0.5 hrs; assay type: functional; settings: read-out: MED; procedure, shortened: as §1
[17] = system: Mus musculus; assay: Neurotoxicity in ip dosed KunMing mouse assessed as motor impairment after 4 hrs by rotarod test; assay type: toxicity, organism-based; settings: in vivo; procedure, shortened: as §2
[18] = system: Mus musculus; assay: Anticonvulsant activity in KunMing mouse assessed as protection against maximal electroshock-induced seizures at 100 mg/kg, ip after 0.5 hrs relative to control; assay type: functional; settings: route intraperitoneal; procedure, shortened: as §1
[19] = system: Mus musculus; assay: Neurotoxicity in ip dosed KunMing mouse assessed as motor impairment after 0.5 hrs by rotarod test; assay type: toxicity, organism-based; settings: in vivo; procedure, shortened: as §2

Structure (SMILES)	minimal effective dose [1] [mg/kg]	Activity [2]	Activity [3]	Activity [4]	Activity [5]	Time [6] [s]	Activity [7] [%]	Activity [8]	Activity [9]	Activity [10]	Activity [11]	Activity [12]	Activity [13]	Activity [14]	Activity [15]	minimal effective dose [16] [mg/kg]	MTC [17] [mg/kg]	Activity [18] [%]	MTC [19] [mg/kg]
O=C1CCc2cc(-n3cnnc3)ccc2N1Cc1ccccc1Cl	300	Non-toxic	inactive	Non-toxic	Non-toxic	77.8	40.4												
O=C1CCc2cc(-n3cnnc3)ccc2N1Cc1ccccc1F	300	Non-toxic	inactive	Non-toxic	Non-toxic	35.6	72.7	inactive	Active	Dose-dependent effect	Non-toxic	Non-toxic	Active	Non-toxic					
O=C1CCc2cc(-n3cnnc3)ccc2N1Cc1ccc(F)cc1	300	Non-toxic	inactive	Non-toxic	Non-toxic	71.1	45.5												
O=C1CCc2cc(-n3cnnc3)ccc2N1Cc1c(Cl)cccc1Cl		Non-toxic	inactive	Non-toxic	Non-toxic	111	15.7								inactive				
CNCCC(Oc1ccc(C(F)(F)F)cc1)c1ccccc1 (stereo not drawn) [FLUOXETINE]						65.9	49.5						Active						
Cc1ccc(CN2C(=O)CCc3cc(-n4cnnc4)ccc32)cc1		Non-toxic	inactive	Non-toxic	Non-toxic	78.8	39.6								inactive				
O=C1CCc2cc(-n3cnnc3)ccc2N1Cc1ccc(Cl)cc1		Non-toxic	inactive	Non-toxic	Non-toxic	36.1	72.3								inactive				
O=C1CCc2cc(-n3cnnc3)ccc2N1Cc1ccc(Cl)cc1Cl	300	Non-toxic		Non-toxic	Non-toxic	105.8	18.9									300			
CCCCCCN1C(=O)CCc2cc(-n3cnnc3)ccc21	300				Non-toxic	98.5	24.5									100	300	100	300
CCCCCN1C(=O)CCc2cc(-n3cnnc3)ccc21					Non-toxic	129.8	0.5								inactive	100	300	100	300
CCCN1C(=O)CCc2cc(-n3cnnc3)ccc21		Non-toxic	inactive		Non-toxic	123.6	5.3								inactive		300		
O=C1CCc2cc(-n3cnnc3)ccc2N1Cc1ccccc1		Non-toxic	inactive	Non-toxic	Non-toxic	68.1	47.8								inactive				
O=C1CCc2cc(-n3cnnc3)ccc2N1Cc1cccc(F)c1		Non-toxic	inactive	Non-toxic	Non-toxic	43	67								inactive				
CCCC(CCC)C(=O)[O-].[Na+] [VALPROATE SODIUM]		Non-toxic		Non-toxic											inactive	300			
CCCCCCCN1C(=O)CCc2cc(-n3cnnc3)ccc21					Non-toxic	77.9	40.3								inactive	300	300		300
CCCCCCCCN1C(=O)CCc2cc(-n3cnnc3)ccc21	300	Non-toxic			Non-toxic	83.3	35.8									300	300		
CCCCN1C(=O)CCc2cc(-n3cnnc3)ccc21		Non-toxic	inactive		Non-toxic	70	46.4								inactive		300		
O=C1NC(=O)C(c2ccccc2)(c2ccccc2)N1 [PHENYTOIN]	100															30	100		100
O=C1CCc2cc(-n3cnnc3)ccc2N1Cc1cccc(Cl)c1	300	Non-toxic	inactive	Non-toxic	Non-toxic	53.4	59.1												
COc1ccc(CN2C(=O)CCc3cc(-n4cnnc4)ccc32)cc1		Non-toxic	inactive	Non-toxic	Non-toxic	121.6	6.8								inactive				
O=C1CCc2cc(-n3cnnc3)ccc2N1Cc1cccc(C(F)(F)F)c1	300	Non-toxic		Non-toxic	Non-toxic	93.3	37.2									300			
CCCCCCCCCCN1C(=O)CCc2cc(-n3cnnc3)ccc21		Non-toxic	inactive	Non-toxic	Non-toxic	101	22.6								inactive				
